Calls of active or inactive are those of the source. The calls are words filed in the database; no cut-off is given here.
Assays:
Assay type in all cases: functional
[1] = Cytotoxicity against human CNS cancer cells after 48 hrs by coulter counting; settings: Cancer cell lines
Procedure, shortened: (§1)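 NCI 60-cell-line panel covering nine tumour subpanels, tested over a 5-log dose range. Compounds were dissolved in DMSO and diluted in phosphate-buffered saline to a final DMSO below 1%. Wells held 6 × 10⁴ cells/ml and were run in duplicate. Controls contained PBS and DMSO at matching dilutions. Incubation was at 37 °C in humidified 5% CO₂. GI₅₀, TGI and LC₅₀ were reported.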

[2] = Cytotoxicity against human ovarian cancer cells after 48 hrs by coulter counting; settings: Cancer cell lines; procedure, shortened: as §1
HCT-15 = experiment: Growth inhibition of human HCT15 cells at 10 uM after 48 hrs by coulter counting
Procedure, shortened: (§2)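 Single-dose primary screen across the full NCI 60-cell-line panel. Stocks were made in DMSO and diluted in PBS to a final DMSO below 1%. Cultures at 6 × 10⁴ cells/ml were run in duplicate wells alongside PBS/DMSO vehicle controls at 37 °C in humidified 5% CO₂. Data were expressed as percent growth of treated cells.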

UACC-257 = experiment: Growth inhibition of human UACC257 cells at 10 uM after 48 hrs by coulter counting; settings: UACC-257, 48 h, read-out: GI
Procedure, shortened: (§3)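 Single-dose screen in the NCI 60 human tumor cell line panel (nine subpanels). Compounds dissolved in DMSO and diluted in phosphate buffered saline, keeping final DMSO below 1%. Added in duplicate wells to cells at 6 × 10⁴ cells/ml. Controls held PBS and DMSO at matching dilutions. Incubated at 37 °C, humidified, 5% CO₂. Reported as percent growth of treated cells.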

CCRF-CEM = experiment: Growth inhibition of human CCRF-CEM cells at 10 uM after 48 hrs by coulter counting; settings: read-out: GI; procedure, shortened: as §2
HL-60(TB) = experiment: Growth inhibition of human HL-60(TB) cells at 10 uM after 48 hrs by coulter counting; settings: HL-60, 48 h, read-out: GI
Procedure, shortened: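 Test compound was dissolved in DMSO and diluted in phosphate-buffered saline to a final DMSO level below 1%. Dilutions were plated in duplicate with cell culture at 6 × 10⁴ cells/ml. Vehicle controls held PBS and DMSO at matching dilutions. Incubation was at 37 °C, humidified, under 5% CO₂. Data were reported as percent growth of treated cells.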

K562 = experiment: Growth inhibition of human K562 cells at 10 uM after 48 hrs by coulter counting; procedure, shortened: as §2
MOLT-4 = experiment: Growth inhibition of human MOLT4 cells at 10 uM after 48 hrs by coulter counting; settings: MOLT-4, 48 h, read-out: GI; procedure, shortened: as §2
RPMI-8226 = experiment: Growth inhibition of human RPMI8226 cells at 10 uM after 48 hrs by coulter counting; procedure, shortened: as §2
SR = experiment: Growth inhibition of human SR cells at 10 uM after 48 hrs by coulter counting; procedure, shortened: as §3
A549 = experiment: Growth inhibition of human A549 cells at 10 uM after 48 hrs by coulter counting; settings: A549, 48 h, read-out: GI; procedure, shortened: as §2
EKVX = experiment: Growth inhibition of human EKVX cells at 10 uM after 48 hrs by coulter counting; settings: read-out: GI; procedure, shortened: as §2
HOP-62 = experiment: Growth inhibition of human HOP62 cells at 10 uM after 48 hrs by coulter counting; procedure, shortened: as §2
NCI-H226 = experiment: Growth inhibition of human NCI-H226 cells at 10 uM after 48 hrs by coulter counting; settings: NCI-H226, 48 h, read-out: GI; procedure, shortened: as §2
NCI-H23 = experiment: Growth inhibition of human NCI-H23 cells at 10 uM after 48 hrs by coulter counting; settings: NCI-H23, 48 h, read-out: GI; procedure, shortened: as §2
NCI-H460 = experiment: Growth inhibition of human NCI-H460 cells at 10 uM after 48 hrs by coulter counting; procedure, shortened: as §2
NCI-H522 = experiment: Growth inhibition of human NCI-H522 cells at 10 uM after 48 hrs by coulter counting; settings: NCI-H522, 48 h, read-out: GI; procedure, shortened: as §2
HCT-116 = experiment: Growth inhibition of human HCT116 cells at 10 uM after 48 hrs by coulter counting; procedure, shortened: as §2
KM12 = experiment: Growth inhibition of human KM12 cells at 10 uM after 48 hrs by coulter counting; procedure, shortened: as §2
SF-268 = experiment: Growth inhibition of human SF268 cells at 10 uM after 48 hrs by coulter counting; settings: SF-268, 48 h, read-out: GI; procedure, shortened: as §2
SNB-19 = experiment: Growth inhibition of human SNB19 cells at 10 uM after 48 hrs by coulter counting; settings: SNB-19, 48 h, read-out: GI; procedure, shortened: as §2
U-251 = experiment: Growth inhibition of human U251 cells at 10 uM after 48 hrs by coulter counting; procedure, shortened: as §3
LOX IMVI = experiment: Growth inhibition of human LOXIMVI cells at 10 uM after 48 hrs by coulter counting; procedure, shortened: as §2
M14 = experiment: Growth inhibition of human M14 cells at 10 uM after 48 hrs by coulter counting; settings: M14, 48 h, read-out: GI; procedure, shortened: as §2
MDA-MB-435 = experiment: Growth inhibition of human MDA-MB-435 cells at 10 uM after 48 hrs by coulter counting; procedure, shortened: as §2
SK-MEL-5 = experiment: Growth inhibition of human SK-MEL-5 cells at 10 uM after 48 hrs by coulter counting; settings: SK-MEL-5, 48 h, read-out: GI; procedure, shortened: as §2
NCI/ADR-RES = experiment: Growth inhibition of human NCI/ADR-RES cells at 10 uM after 48 hrs by coulter counting; settings: read-out: GI; procedure, shortened: as §2
A498 = experiment: Growth inhibition of human A498 cells at 10 uM after 48 hrs by coulter counting; settings: A498, 48 h, read-out: GI; procedure, shortened: as §2
ACHN = experiment: Growth inhibition of human ACHN cells at 10 uM after 48 hrs by coulter counting; settings: read-out: GI; procedure, shortened: as §2
CAKI-1 = experiment: Growth inhibition of human Caki1 cells at 10 uM after 48 hrs by coulter counting; settings: CAKI-1, 48 h, read-out: GI; procedure, shortened: as §2
MCF7 = experiment: Growth inhibition of human MCF7 cells at 10 uM after 48 hrs by coulter counting; settings: MCF7, 48 h, read-out: GI; procedure, shortened: as §2
OVCAR-3 = experiment: Growth inhibition of human OVCAR3 cells at 10 uM after 48 hrs by coulter counting; procedure, shortened: as §2
OVCAR-8 = experiment: Growth inhibition of human OVCAR8 cells at 10 uM after 48 hrs by coulter counting; procedure, shortened: as §2
786-0 = experiment: Growth inhibition of human 786-0 cells at 10 uM after 48 hrs by coulter counting; settings: 786-0, 48 h, read-out: GI; procedure, shortened: as §2
SN12C = experiment: Growth inhibition of human SN12C cells at 10 uM after 48 hrs by coulter counting; settings: read-out: GI; procedure, shortened: as §2
TK-10 = experiment: Growth inhibition of human TK10 cells at 10 uM after 48 hrs by coulter counting; settings: TK-10, 48 h, read-out: GI; procedure, shortened: as §3
[3] = Cytotoxicity against human leukemia cells after 48 hrs by coulter counting; settings: Leukemia cell; procedure, shortened: as §1
[4] = read-out: LC50 (the source's name)

CCN1CC2=C(N=C3SC=CN3C2c2ccc(OC)cc2)/C(=C/c2ccc(OC)cc2)C1 (stereo not drawn)
GI50 [1]: 4.7 µM
LC50 [1]: 68.2 µM
TGI [1]: 9.4 µM
GI50 [2]: 2.8 µM
TGI [2]: 22.5 µM
CC50 [2, 4]: 74.7 µM
growth inhibition (GI) (HCT-15): Active
inhibition of growth at 10 µM (UACC-257): 44.8%
inhibition of growth at 10 µM (CCRF-CEM): 97.3%
inhibition of growth at 10 µM (HL-60(TB)): 84%
growth inhibition (GI) (K562): Active
inhibition of growth at 10 µM (MOLT-4): 90.4%
growth inhibition (GI) (RPMI-8226): Active
growth inhibition (GI) (SR): Active
inhibition of growth at 10 µM (A549): 66.3%
inhibition of growth at 10 µM (EKVX): 51.9%
growth inhibition (GI) (HOP-62): Active
inhibition of growth at 10 µM (NCI-H226): 88%
inhibition of growth at 10 µM (NCI-H23): 54.8%
growth inhibition (GI) (NCI-H460): Active
inhibition of growth at 10 µM (NCI-H522): 52.3%
growth inhibition (GI) (HCT-116): Active
growth inhibition (GI) (KM12): Active
inhibition of growth at 10 µM (SF-268): 85.5%
inhibition of growth at 10 µM (SNB-19): 68.3%
growth inhibition (GI) (U-251): Active
growth inhibition (GI) (LOX IMVI): Active
inhibition of growth at 10 µM (M14): 97.5%
growth inhibition (GI) (MDA-MB-435): Active
inhibition of growth at 10 µM (SK-MEL-5): 74.4%
inhibition of growth at 10 µM (NCI/ADR-RES): 76.9%
inhibition of growth at 10 µM (A498): 11.1%
inhibition of growth at 10 µM (ACHN): 83%
inhibition of growth at 10 µM (CAKI-1): 78.3%
inhibition of growth at 10 µM (MCF7): 74.3%
growth inhibition (GI) (OVCAR-3): Active
growth inhibition (GI) (OVCAR-8): Active
inhibition of growth at 10 µM (786-0): 53.2%
inhibition of growth at 10 µM (SN12C): 96.9%
inhibition of growth at 10 µM (TK-10): 70%
GI50 [3]: 2.7 µM
TGI [3]: 81.6 µM
CC50 [3, 4]: > 100 µM
